Our source for the cytotoxicity values is ChEMBL document CHEMBL4513216, “Probing the Open Global Health Chemical Diversity Library for Multistage-Active Starting Points for Next-Generation Antimalarials” (ACS Infect Dis, 2020).

This series in a line: Toxicity liver stage against HepG2, at 10uM. The class given is cell-based. Also on record: test concentration 10 uM, cell line HepG2-A16-CD81EGFP. The settings on record: human, HepG2-A16-CD81EGFP cells; read-out: INHIBITION
The gist of the method:
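Uninfected HepG2-A16-CD81EGFP cells, 3 × 10^3 per well, 1536-well, plated on prespotted compound at 10 μM final, parasite-free screening media added to match infected plates; puromycin 10 μM positive, DMSO 0.5% negative; run in parallel with 48 h PbLuc assay at 37 °C, 5% CO2; viability by CellTiter-Glo luminescence, normalized to controls.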
`CNC(=O)C(C)(C)N1CCC[C@H]1C(=O)NC1CC1`: the cytotoxicity at 10 µM came out at 4.82%.

On to `CC(C)c1noc([C@@H]2C[C@H](NS(=O)(=O)Cc3ccccc3)CN2C)n1`, for which the cytotoxicity at 10 µM is -2.1%.

As for `O=C(NC1CC1)c1cccc(Oc2ccc3nncn3n2)c1`, the cytotoxicity at 10 µM is -5.29%.

For `Cc1cc(Br)c2c(c1)C1(CC(=O)Nc3c1cnn3C(C)C)C(=O)N2` (centres undefined), the cytotoxicity at 10 µM is -10.3%.

For `CCNC(=O)N1CCC2(CC1)CCn1c(-c3ccccc3)cnc12`, the cytotoxicity at 10 µM was -8.19%.

In the case of `O=C(CO)N1CC2(CCN(c3ccccc3)C2)C1`, the cytotoxicity at 10 µM was 8.98%.

Consider `CCN1CC2(CCN(C(=O)N(C)C)CC2)COc2ccccc2S1(=O)=O`, for which the cytotoxicity at 10 µM was 6.55%.

In the case of `O=C1CC(c2ccc(C(=O)O)cc2)c2ncn(-c3cccnc3)c2N1` (centres undefined), the cytotoxicity at 10 µM was -1.64%.

For the compound `CCCN1C(=O)CC(N2CCN(c3ccc(F)cc3)CC2)C1=O` (centres undefined), the cytotoxicity at 10 µM is -3.03%.

`CCc1nnc(Nc2cccc(C3CCCN(CC(C)(C)C)C3)n2)s1` (centres undefined): the cytotoxicity at 10 µM is -33.9%.

In the case of `CN1CC(c2cc(O)nc(NCc3cccc(F)c3)n2)CC1=O` (centres undefined), the cytotoxicity at 10 µM worked out at 1.96%.

Turning to `CSc1ccsc1C(=O)NCCNC(=O)C1CC1`, the cytotoxicity at 10 µM turned out to be 1.93%.

On to `CCc1ncc(CN(C)C2CCN(c3sccc3C#N)C2=O)s1` (centres undefined), for which the cytotoxicity at 10 µM was -0.876%.

As for `CNS(=O)(=O)c1ccc(CNC(=O)C2CCCN(C)C2)cc1` (centres undefined), the cytotoxicity at 10 µM is -10.5%.

Regarding `Cc1cc(NC(=O)NCCOc2ccc(Cl)cn2)no1`, the cytotoxicity at 10 µM came to 9.08%.

Consider `CCC(C)(NCC(=O)OC)c1nc(C)cs1` (centres undefined), for which the cytotoxicity at 10 µM was -3.94%.

Consider `O=C(Nc1cc(Cl)ccn1)c1nc(N2CCCC2)ncc1Cl`, for which the cytotoxicity at 10 µM is -9.26%.

For the compound `CCn1nc2c(cc1=O)CN(CC(=O)Nc1cc(C)no1)CC2`, the cytotoxicity at 10 µM is -5.22%.

As to `COCCN1CCC(NC(=O)C(C)C)CC1`, the cytotoxicity at 10 µM was -2.45%.

For `CC(C(=O)N1CCc2ccccc21)N1CCc2cncnc2C1` (centres undefined), the cytotoxicity at 10 µM stood at 0.693%.

Turning to `Cc1cccc(N(CCC#N)S(=O)(=O)CC2CCCCO2)c1` (centres undefined), the cytotoxicity at 10 µM was 6.48%.

Regarding `CCOc1ccc(CN2C(=O)CC3(CCCC3)C2=O)nc1`, the cytotoxicity at 10 µM was -4.01%.

`CCOCC(=O)N(C)c1ccc(F)c(Cl)c1`: the cytotoxicity at 10 µM was -3.99%.

On to `CCc1nsc(N2CCc3sccc3C2)n1`, for which the cytotoxicity at 10 µM was found to be 1.56%.

In the case of `COCCCNC(=O)C1(NC(=O)c2ccc3[nH]ncc3c2)CCCC1`, the cytotoxicity at 10 µM was -1.62%.

Regarding `O=S1(=O)CCC(N(CCc2ccc3c(c2)CCO3)C2CC2)C1` (centres undefined), the cytotoxicity at 10 µM was -0.532%.

With `O=C(NCCn1cccc1)c1c(O)cc(F)cc1F`, the cytotoxicity at 10 µM is -5.22%.

Take `CCc1nc(C2CCCN2Cc2nc(C3CC3)no2)no1` (centres undefined): the cytotoxicity at 10 µM was -21.4%.

Consider `O=C(CC1CN(Cc2ccccc2)CCO1)Nc1ccccc1F` (centres undefined), for which the cytotoxicity at 10 µM is -2.05%.

`CO[C@H]1CNC[C@@H]1NC(=O)c1cc(C)nc2c(C)cc(C)cc12`: the cytotoxicity at 10 µM is 4.12%.

As to `COc1nc2c(cc1C(=O)N1CCCCC1c1ccccn1)CCC2` (centres undefined), the cytotoxicity at 10 µM was -12.5%.

Consider `CCCOC(=O)N1CCCn2nc(C(=O)Nc3ccccc3)cc2C1`, for which the cytotoxicity at 10 µM is 7.23%.

`COc1ccc(N2CCN(C(=O)CCn3nnnc3C)CC2(C)C)cc1`: the cytotoxicity at 10 µM is 10.4%.

As for `Cc1ccncc1C(=O)N1CCCC(C(=O)CCc2ccccc2)C1` (centres undefined), the cytotoxicity at 10 µM amounted to 18%.

As for `CCN(Cc1nc2c(cnn2C)c(=O)[nH]1)c1cccc(F)c1`, the cytotoxicity at 10 µM was -0.746%.

Regarding `CCc1cnc(N2CC[C@H]3[C@H]2CC(=O)N3c2cccnc2)nc1`, the cytotoxicity at 10 µM was -9.62%.

On to `O=C(NCC1CC1)[C@@H]1CC[C@@H]2[C@@H](CCN2Cc2ccco2)O1`, for which the cytotoxicity at 10 µM is 4.62%.

Take `O=C(CC1CC1)N1CC[C@@H]2[C@H](CC1)N(Cc1cccnc1)CCS2(=O)=O`: the cytotoxicity at 10 µM came to 5.96%.

With `c1cnc(N2CCN(C3CCC[C@@H]4CN(CC5CC5)C[C@H]34)CC2)nc1` (some centres undefined), the cytotoxicity at 10 µM is 8.97%.
